ChEMBL document CHEMBL1156789, “Design and synthesis of 5,5'-disubstituted aminohydantoins as potent and selective human beta-secretase (BACE1) inhibitors” (J Med Chem, 2010)

Tests used:
[1] = target: T1, Beta-secretase 2 (Homo sapiens, UniProt Q9Y5Z0); experiment: Inhibition of human BACE2 by FRET based peptide cleavage assay
T1 sequence (Q9Y5Z0 whole entry): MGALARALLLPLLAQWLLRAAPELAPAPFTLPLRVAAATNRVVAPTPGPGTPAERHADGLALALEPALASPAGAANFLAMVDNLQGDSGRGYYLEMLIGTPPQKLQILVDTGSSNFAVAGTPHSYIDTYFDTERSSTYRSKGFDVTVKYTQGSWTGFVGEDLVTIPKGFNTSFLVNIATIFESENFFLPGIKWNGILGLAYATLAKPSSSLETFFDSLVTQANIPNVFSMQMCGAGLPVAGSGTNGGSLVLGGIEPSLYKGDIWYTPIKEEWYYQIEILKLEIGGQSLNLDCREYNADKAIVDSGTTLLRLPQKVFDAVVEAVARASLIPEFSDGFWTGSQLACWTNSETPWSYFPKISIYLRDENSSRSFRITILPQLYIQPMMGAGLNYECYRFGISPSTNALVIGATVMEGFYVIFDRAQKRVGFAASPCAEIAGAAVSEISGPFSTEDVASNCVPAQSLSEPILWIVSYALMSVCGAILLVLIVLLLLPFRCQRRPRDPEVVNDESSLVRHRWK

[2] = target: T2, Cathepsin D (Homo sapiens, UniProt P07339); experiment: Inhibition of human cathepsin D by FRET based peptide cleavage assay
[3] = target: T3, Beta-secretase 1 (Homo sapiens, UniProt P56817); experiment: Inhibition of human BACE1 by FRET based peptide cleavage assay
[4] = target: T3, Beta-secretase 1; experiment: Inhibition of BACE1 expressed in CHOK1 cells coexpressing human recombinant wild type APP assessed as blockade of amyloid beta production by ELISA; format: cell-based, CHO-K1
[5] = target: T4, Beta-secretase 2 (Homo sapiens) (UniProt Q9Y5Z0); conditions: 25 uM
T4 sequence (whole entry): T1 sequence (Q9Y5Z0 whole entry)

[6] = Dissociation constant, pKa of the compound; format: physicochemical
[7] = test system: Mus musculus; experiment: Reduction in amyloid beta 40 level in Tg2576 mouse plasma at 100 mg/kg, po after 8 hrs; format: functional; parameters: scale not given: the % may be the effect or the level left
Outline: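 Tg2576 mice received a single acute oral dose. Plasma Aβ40 was measured 8 h after dosing.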

[8] = target: T5, Renin (Homo sapiens, UniProt P00797); experiment: Inhibition of human recombinant renin by FRET based peptide cleavage assay
T5 sequence (P00797 whole entry): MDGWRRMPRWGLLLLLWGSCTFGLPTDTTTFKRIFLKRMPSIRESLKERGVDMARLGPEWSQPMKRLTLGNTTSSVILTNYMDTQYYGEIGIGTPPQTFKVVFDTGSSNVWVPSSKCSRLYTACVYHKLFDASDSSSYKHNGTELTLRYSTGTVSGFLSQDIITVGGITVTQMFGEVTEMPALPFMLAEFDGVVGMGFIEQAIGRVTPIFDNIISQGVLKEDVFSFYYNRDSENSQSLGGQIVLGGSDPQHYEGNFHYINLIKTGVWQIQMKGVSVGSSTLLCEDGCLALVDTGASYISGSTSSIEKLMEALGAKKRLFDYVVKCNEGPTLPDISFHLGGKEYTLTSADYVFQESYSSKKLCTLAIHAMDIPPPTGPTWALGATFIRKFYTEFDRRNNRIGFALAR

[9] = Inhibition of pepsin by FRET based peptide cleavage assay
[10] = target: T2, Cathepsin D; experiment: Inhibition of human cathepsin D at 100 uM by FRET based peptide cleavage assay
[11] = species on record: Homo sapiens; experiment: Selectivity for human BACE1 over human BACE2

T3 sequence (P56817 whole entry): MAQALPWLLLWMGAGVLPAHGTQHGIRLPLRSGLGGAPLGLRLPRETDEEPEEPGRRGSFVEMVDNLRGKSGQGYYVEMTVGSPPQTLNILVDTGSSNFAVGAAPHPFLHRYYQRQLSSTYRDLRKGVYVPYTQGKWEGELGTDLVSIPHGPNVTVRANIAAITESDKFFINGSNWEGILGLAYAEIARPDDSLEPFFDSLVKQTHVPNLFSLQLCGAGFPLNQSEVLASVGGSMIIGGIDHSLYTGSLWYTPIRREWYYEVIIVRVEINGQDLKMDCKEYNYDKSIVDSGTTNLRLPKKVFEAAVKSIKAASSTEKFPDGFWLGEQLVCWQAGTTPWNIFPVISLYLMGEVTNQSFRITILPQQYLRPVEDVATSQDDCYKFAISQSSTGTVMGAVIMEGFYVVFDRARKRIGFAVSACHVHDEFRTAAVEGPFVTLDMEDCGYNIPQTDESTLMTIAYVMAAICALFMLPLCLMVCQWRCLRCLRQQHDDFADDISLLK
T2 sequence (P07339 65-162 limits assumed): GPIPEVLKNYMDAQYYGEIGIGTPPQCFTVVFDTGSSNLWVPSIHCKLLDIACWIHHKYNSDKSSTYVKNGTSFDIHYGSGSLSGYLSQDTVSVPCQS
T2 sequence (P07339 169-412 limits assumed): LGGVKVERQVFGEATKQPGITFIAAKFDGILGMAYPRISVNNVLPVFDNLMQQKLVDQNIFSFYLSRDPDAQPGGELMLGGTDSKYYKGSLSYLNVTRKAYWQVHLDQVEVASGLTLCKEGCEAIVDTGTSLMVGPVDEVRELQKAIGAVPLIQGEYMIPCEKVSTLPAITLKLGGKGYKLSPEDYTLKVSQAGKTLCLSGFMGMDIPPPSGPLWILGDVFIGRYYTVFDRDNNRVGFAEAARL

Structure (SMILES) | IC50 [1] [µM] | IC50 [2] [µM] | IC50 [3] [µM] | EC50 [4] [µM] | further results
COc1ccc(-c2cccc(C3(c4ccc(OC(F)(F)F)cc4)N=C(N)N(C)C3=O)c2)cn1 (configuration not stated) | 2.51 | 4.43 |  |  | 
CCCOc1cc(C2(c3cccc(-c4cccnc4)c3)N=C(N)N(C)C2=O)ccc1OC (configuration not stated) | 0.2 | 10.1 | 0.05 | 0.68 | 
COc1ccc([C@@]2(C34CC5CC(CC(C5)C3)C4)N=C(N)N(C)C2=O)cc1 |  | 20.8 |  |  | inhibition [5]: 50%
CCOc1cc(C2(c3cccc(-c4cccnc4)c3)N=C(N)N(C)C2=O)ccc1OC (configuration not stated) | 0.6 | 10.3 | 0.05 | 0.52 | 
CN1C(=O)C(c2ccccc2)(c2ccc(Cl)cc2)N=C1N (configuration not stated) | 1.84 | 38.2 | 2.25 | 2.13 | 
COc1ccc(C2(c3cccc(-c4cccnc4)c3)N=C(N)N(C)C2=O)cc1Cl (configuration not stated) | 0.56 | 6.28 |  |  | 
COc1ccc(C2(c3cccc(-c4cccnc4)c3)N=C(N)N(C)C2=O)cc1C#N (configuration not stated) | 0.55 | 7.3 | 0.15 | 4.5 | 
COc1ncccc1-c1cccc(C2(c3ccc(OC(F)(F)F)cc3)N=C(N)N(C)C2=O)c1 (configuration not stated) | 5.99 | 2.05 | 0.52 | 2.57 | 
CN1C(=O)C(c2ccc(OC(F)(F)F)cc2)(c2cccc(-c3cncnc3)c2F)N=C1N (configuration not stated) | 5.04 | 26.2 | 1.36 | 2.83 | 
CN1C(=O)C(c2cccc(-c3cccnc3)c2)(c2ccc3c(c2)OCCO3)N=C1N (configuration not stated) | 0.5 | 10.9 |  |  | 
NC1=NC(c2ccccc2)(c2ccccc2)C2=NCCCN12 |  |  |  |  | pKa [6]: 7.6
CN1C(=O)C(c2ccc(OC(F)(F)F)cc2)(c2ccc(F)c(-c3cncnc3)c2)N=C1N (configuration not stated) | 9.69 | 4.18 |  |  | 
COc1ccc(C2(c3cccc(-c4cccnc4)c3)N=C(N)N(C)C2=O)cc1C1CCCC1 (configuration not stated) | 0.96 | 1.87 |  |  | 
CN1C(=O)C(c2cccc(-c3cccnc3)c2)(c2ccc3c(c2)CCO3)N=C1N (configuration not stated) | 1.13 | 23.9 |  |  | 
CN1C(=O)[C@](c2ccc(OC(F)(F)F)cc2)(c2ccc(F)c(-c3cncnc3)c2)N=C1N | 9.97 | 11.6 |  |  | 
COc1ccc(C2(c3ccc(C)c(-c4cccnc4)c3)N=C(N)N(C)C2=O)cc1C (configuration not stated) | 0.96 | 2.47 |  |  | 
COc1ccc([C@@]2(c3ccc(F)c(-c4cccnc4F)c3)N=C(N)N(C)C2=O)cc1C | 0.81 | 0.82 |  |  | Activity [7]: 69%
COc1ccc(C2(C34CC5CC(CC(C5)C3)C4)N=C(N)N(C)C2=O)cc1 (configuration not stated) | 0.68 | 15.3 |  |  | IC50 [8]: 53.3 µM; IC50 [9]: 14.4 µM
CN1C(=O)C(c2cccc(-c3cccnc3)c2)(c2ccc3c(c2)OCO3)N=C1N (configuration not stated) | 0.54 | 21.4 |  |  | 
CN1C(=O)C(c2ccccc2)(c2ccccc2)N=C1N |  |  |  |  | pKa [6]: 5.7; inhibition [10]: 36%; IC50 [8]: 9.6 µM; IC50 [9]: 11.1 µM
NC1=NC(c2ccccc2)(c2ccccc2)C(=O)N1 | 87.2 |  |  | 23.5 | inhibition [10]: 13%
CCN1C(=O)C(c2ccccc2)(c2ccccc2)N=C1N | 5.16 |  |  | 8.13 | inhibition [10]: 33%
CN1C(=O)C(c2ccc(OC(F)(F)F)cc2)(c2cc(F)cc(-c3cncnc3)c2)N=C1N (configuration not stated) | 1.26 | 8.55 | 0.32 |  | IC50 [8]: 13.8 µM; IC50 [9]: 35.1 µM
COc1ccc([C@]2(C34CC5CC(CC(C5)C3)C4)N=C(N)N(C)C2=O)cc1C | 4.02 | 9.21 |  |  | 
COc1ccc(C2(c3cccc(-c4cccnc4)c3)N=C(N)N(C)C2=O)cc1OC1CCCC1 (configuration not stated) | 0.3 | 8.3 |  |  | 

Structure (SMILES) | IC50 [1] [µM] | IC50 [2] [µM] | IC50 [3] [µM] | EC50 [4] [µM] | further results
COc1ccc(C2(c3cccc(-c4cccnc4)c3)N=C(N)N(C)C2=O)cc1C (configuration not stated) |  |  |  |  | IC50 [8]: 93.4 µM; IC50 [9]: 19.6 µM
COc1ccc(C2(c3cccc(-c4cccnc4F)c3)N=C(N)N(C)C2=O)cc1C (configuration not stated) |  |  |  | 0.11 | 
COc1ccc([C@]2(c3ccc(F)c(-c4cccnc4F)c3)N=C(N)N(C)C2=O)cc1C | 1.64 | 2.71 |  |  | 
COc1cccc(C2(c3ccccc3)N=C(N)N(C)C2=O)c1 (configuration not stated) | 1.19 |  | 3.47 | 5.9 | inhibition [10]: 46%
COc1ccc(C2(c3cccc(-c4cccnc4)c3)N=C(N)N(C)C2=O)cc1F (configuration not stated) | 0.52 | 5.2 | 0.05 | 0.42 | 
COc1ccc(C2(C34CC5CC(CC(C5)C3)C4)N=C(N)N(C)C2=O)cc1OC (configuration not stated) | 9.59 | 36.6 | 0.27 | 0.19 | Ratio IC50 [11]: 20
CCc1cc(C2(C34CC5CC(CC(C5)C3)C4)N=C(N)N(C)C2=O)ccc1OC (configuration not stated) | 4.33 | 14.1 | 0.28 | 0.76 | Ratio IC50 [11]: 20
COc1ccc(C2(c3ccc(F)c(-c4cncnc4)c3)N=C(N)N(C)C2=O)cc1C (configuration not stated) | 2.8 | 6.7 |  |  | IC50 [8]: 57.6 µM; IC50 [9]: 35.3 µM
COc1ccc([C@@]2(C34CC5CC(CC(C5)C3)C4)N=C(N)N(C)C2=O)cc1C | 73.6 | 13.1 |  |  | 
COc1ccc(C2(c3ccccc3)N=C(N)N(C)C2=O)cc1 (configuration not stated) | 1.72 |  | 3.1 | 3.35 | inhibition [10]: 3%
COc1ccc(C2(c3cccc(-c4cccnc4)c3)N=C(N)N(C)C2=O)cc1C(F)(F)F (configuration not stated) | 1 | 3.51 |  |  | 
CCCCOc1ccc(C2(C34CC5CC(CC(C5)C3)C4)N=C(N)N(C)C2=O)cc1 (configuration not stated) | 5.55 | 8.4 |  |  | 
CN1C(=O)[C@@](c2ccc(OC(F)(F)F)cc2)(c2ccc(F)c(-c3cncnc3)c2)N=C1N | 7.54 | 2.33 |  |  | 
COc1ccc([C@]2(C34CC5CC(CC(C5)C3)C4)N=C(N)N(C)C2=O)cc1 | 0.23 | 13.4 |  |  | 
CCCCOc1cc(C2(c3cccc(-c4cccnc4)c3)N=C(N)N(C)C2=O)ccc1OC (configuration not stated) | 0.17 | 8.18 | 0.05 | 0.67 | 
COc1ccc(C2(c3cccc(-c4cncnc4)c3)N=C(N)N(C)C2=O)cc1C (configuration not stated) | 1.59 | 14.3 |  |  | IC50 [8]: 42.3 µM; IC50 [9]: 33.3 µM
COc1ccc(C2(C34CC5CC(CC(C5)C3)C4)N=C(N)N(C)C2=O)cc1C (configuration not stated) | 6.29 | 11.1 |  |  | IC50 [8]: 59.5 µM; IC50 [9]: 15 µM
COc1ccc(C2(c3cccc(-c4cccnc4)c3)N=C(N)N(C)C2=O)cc1OC(C)C (configuration not stated) | 1.84 | 12.2 | 0.06 | 0.87 | 
COc1ccc(C2(c3ccc(F)c(-c4cccnc4F)c3)N=C(N)N(C)C2=O)cc1C (configuration not stated) | 1.84 | 2.41 |  |  | IC50 [8]: 23.2 µM; IC50 [9]: 66.3 µM
CCOc1ccc(C2(C34CC5CC(CC(C5)C3)C4)N=C(N)N(C)C2=O)cc1 (configuration not stated) | 2.53 | 11.5 |  |  | 
COc1ccc(C2(c3ccc(C#N)c(-c4cccnc4)c3)N=C(N)N(C)C2=O)cc1C (configuration not stated) | 2.32 | 2.19 | 0.63 | 1.75 | 
COc1ccc(C2(c3cccc(-c4cccnc4)c3)N=C(N)N(C)C2=O)cc1OC (configuration not stated) |  | 23.1 |  |  | 
CN1C(=O)C(c2ccccc2)(c2cccc(Cl)c2)N=C1N (configuration not stated) | 0.42 | 69.2 | 2.5 | 6.97 | 
CN1C(=O)C(c2ccccc2)(C23CC4CC(CC(C4)C2)C3)N=C1N (configuration not stated) | 0.83 | 27.3 |  |  | 
CN1C(=O)C(c2ccc(OC(F)(F)F)cc2)(C23CC4CC(CC(C4)C2)C3)N=C1N (configuration not stated) | 3.87 | 6.22 |  |  | 
